Where a SMILES comes first, the peptide text is derived from it. [ ]: non-standard residue; d: D form. The star is where a group is joined. Benzoyl(4-tBu) = CC(C)(C)c1ccc(C(=O)*)cc1; Lys(Et2) = CCN(CC)CCCC[C@H](N)C(=O)O
How the values were obtained:
[1] = tested on: PRC2 complexes containing EED mutations (F97A, W364A, Y365A); assay: PRC2 methyltransferase assay with EED aromatic cage mutants; assay type: biochemical
How it was run: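 EZH2:EED:SUZ12 complexes carrying EED cage mutations made by site-directed mutagenesis, co-expressed in baculovirus-infected Sf9 cells, and FLAG-affinity purified like wild type. Reaction ran 1 h at 23 °C in 20 mM Tris-HCl pH 8, 5 mM DTT, 0.01% Triton X-100 with 1 µM 3H-SAM, 1 µM biotinylated H3(21–44), and 20 nM complex. Stopped by adding 7.5 M guanidine-HCl. Scintillation proximity read-out on streptavidin Flash-plates after 2 h. Normalised to no-compound (100%) and no-enzyme (0%) CPM.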

EED = EED (Homo sapiens, UniProt O75530); conditions: cited from earlier work
EED, sequence (O75530 whole entry): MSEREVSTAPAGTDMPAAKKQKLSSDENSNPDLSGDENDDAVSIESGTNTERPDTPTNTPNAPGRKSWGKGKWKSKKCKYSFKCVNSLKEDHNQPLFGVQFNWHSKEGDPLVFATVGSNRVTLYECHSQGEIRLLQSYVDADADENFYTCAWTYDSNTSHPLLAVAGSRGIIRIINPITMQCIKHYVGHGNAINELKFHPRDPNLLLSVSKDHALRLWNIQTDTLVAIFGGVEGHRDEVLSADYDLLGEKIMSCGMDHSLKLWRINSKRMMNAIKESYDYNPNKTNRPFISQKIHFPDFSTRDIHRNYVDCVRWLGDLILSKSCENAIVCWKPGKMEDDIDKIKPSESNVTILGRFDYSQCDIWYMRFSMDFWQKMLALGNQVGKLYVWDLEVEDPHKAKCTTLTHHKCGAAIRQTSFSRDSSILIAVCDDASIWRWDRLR

inhibition of basal catalytic activity of PRC2 with EED mutants [1] | Compound | affinity for EED in solution-based assays (EED)
completely abrogates the activity | CCCc1cc(C)[nH]c(=O)c1CNC(=O)c1cc(-c2ccc(N3CCN(C(C)C)CC3)nc2)cc2c1cnn2C(C)C [UNC1999] | 
 | CCN(CC)CCCC[C@H](NC(=O)[C@H](CC(C)C)NC(=O)[C@H](C)NC(=O)[C@H](Cc1ccccc1)NC(=O)c1ccc(C(C)(C)C)cc1)C(=O)N[C@@H](CO)C(=O)OC [UNC3866] ({Benzoyl(4-tBu)}-FAL[Lys(Et2)]S-OMe) | lack of affinity

Source: paper PMC5376495 (ACS combinatorial science, 2017)
